In ChEMBL document CHEMBL1629431, “Synthesis and antitumor activity of some 2, 3-disubstituted quinazolin-4(3H)-ones and 4, 6- disubstituted- 1, 2, 3, 4-tetrahydroquinazolin-2H-ones” (2010):

Key:
Format in all cases: functional
[1] = tested on: SF-539; assay: Growth inhibition of human SF539 cells at 10 uM after 48 hrs by coulter counter method; details: SF-539, 48 h, read-out: GI
Procedure, shortened: (§1)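 Single high-dose NCI 60-cell-line panel screen across nine tumor subpanels. Test solutions (0.2 mL) were added in duplicate to wells holding 1.8 mL of culture at 6 × 10⁴ cells/mL. Controls got PBS and DMSO at identical dilutions. Incubation was 48 h at 37 °C in humidified 5% CO₂. Cells were diluted 10-fold in saline, Coulter-counted and dilution-corrected. Results were expressed as percent growth inhibition versus control.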

[2] = tested on: HCT-116; assay: Growth inhibition of human HCT116 cells at 10 uM after 48 hrs by coulter counter method; details: HCT-116, 48 h, read-out: GI; procedure, shortened: as §1
[3] = tested on: K562; assay: Growth inhibition of human K562 cells at 10 uM after 48 hrs by coulter counter method; details: K562, 48 h, read-out: GI; procedure, shortened: as §1
[4] = tested on: UACC-62; assay: Growth inhibition of human UACC62 cells at 10 uM after 48 hrs by coulter counter method; details: UACC-62, 48 h, read-out: GI; procedure, shortened: as §1
[5] = tested on: MCF7; assay: Growth inhibition of human MCF7 cells at 10 uM after 48 hrs by coulter counter method; details: MCF7, 48 h, read-out: GI; procedure, shortened: as §1
[6] = tested on: NCI-H226; assay: Growth inhibition of human NCI-H226 cells at 10 uM after 48 hrs by coulter counter method; details: NCI-H226, 48 h, read-out: GI; procedure, shortened: as §1
[7] = tested on: PC-3; assay: Growth inhibition of human PC3 cells at 10 uM after 48 hrs by coulter counter method; details: PC-3, 48 h, read-out: GI; procedure, shortened: as §1
[8] = tested on: BT-549; assay: Growth inhibition of human BT549 cells at 10 uM after 48 hrs by coulter counter method; details: BT-549, 48 h, read-out: GI; procedure, shortened: as §1
[9] = tested on: SK-OV-3; assay: Growth inhibition of human SKOV3 cells at 10 uM after 48 hrs by coulter counter method; details: SK-OV-3, 48 h, read-out: GI; procedure, shortened: as §1
[10] = tested on: OVCAR-4; assay: Growth inhibition of human OVCAR4 cells at 10 uM after 48 hrs by coulter counter method; details: OVCAR-4, 48 h, read-out: GI; procedure, shortened: as §1
[11] = tested on: HT-29; assay: Growth inhibition of human HT-29 cells at 10 uM after 48 hrs by coulter counter method; details: HT-29, 48 h, read-out: GI; procedure, shortened: as §1
[12] = tested on: HL-60(TB); assay: Growth inhibition of human HL-60(TB) cells at 10 uM after 48 hrs by coulter counter method; details: HL-60, 48 h, read-out: GI
Procedure, shortened: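 Part of the NCI 60-cell-line single-high-dose panel. Cells were seeded at 6 × 10⁴ cells/mL with test solution in duplicate wells, alongside PBS/DMSO controls at identical dilutions. Plates were held 48 h at 37 °C in a humidified 5% CO₂ incubator. Cells were then diluted 10-fold in saline and counted by Coulter counter, with counts corrected for dilution. Results are percent growth of treated cells, reported as GI %.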

[13] = tested on: COLO 205; assay: Growth inhibition of human COLO205 cells at 10 uM after 48 hrs by coulter counter method; details: COLO 205, 48 h, read-out: GI; procedure, shortened: as §1
[14] = tested on: 786-0; assay: Growth inhibition of human 786-0 cells at 10 uM after 48 hrs by coulter counter method; details: 786-0, 48 h, read-out: GI; procedure, shortened: as §1
[15] = tested on: UO-31; assay: Growth inhibition of human UO31 cells at 10 uM after 48 hrs by coulter counter method; details: UO-31, 48 h, read-out: GI; procedure, shortened: as §1
[16] = tested on: U-251; assay: Growth inhibition of human U251 cells at 10 uM after 48 hrs by coulter counter method; details: U-251, 48 h, read-out: GI; procedure, shortened: as §1
[17] = tested on: A549; assay: Growth inhibition of human A549 cells at 10 uM after 48 hrs by coulter counter method; details: A549, 48 h, read-out: GI; procedure, shortened: as §1
[18] = tested on: IGROV-1; assay: Growth inhibition of human IGROV1 cells at 10 uM after 48 hrs by coulter counter method; details: IGROV-1, 48 h, read-out: GI; procedure, shortened: as §1
[19] = tested on: SNB-75; assay: Growth inhibition of human SNB75 cells at 10 uM after 48 hrs by coulter counter method; details: SNB-75, 48 h, read-out: GI; procedure, shortened: as §1
[20] = tested on: M14; assay: Growth inhibition of human M14 cells at 10 uM after 48 hrs by coulter counter method; details: M14, 48 h, read-out: GI; procedure, shortened: as §1
[21] = tested on: MDA-MB-231; assay: Growth inhibition of human MDA-MB-231 cells at 10 uM after 48 hrs by coulter counter method; details: MDA-MB-231, 48 h, read-out: GI; procedure, shortened: as §1
[22] = tested on: MDA-MB-468; assay: Growth inhibition of human MDA-MB-468 cells at 10 uM after 48 hrs by coulter counter method; details: MDA-MB-468, 48 h, read-out: GI; procedure, shortened: as §1
[23] = tested on: NCI-H522; assay: Growth inhibition of human NCI-H522 cells at 10 uM after 48 hrs by coulter counter method; details: NCI-H522, 48 h, read-out: GI; procedure, shortened: as §1
[24] = tested on: MOLT-4; assay: Growth inhibition of human MOLT4 cells at 10 uM after 48 hrs by coulter counter method; details: MOLT-4, 48 h, read-out: GI; procedure, shortened: as §1
[25] = tested on: T47D; assay: Growth inhibition of human T47D cells at 10 uM after 48 hrs by coulter counter method; details: read-out: GI; procedure, shortened: as §1
[26] = tested on: HOP-92; assay: Growth inhibition of human HOP92 cells at 10 uM after 48 hrs by coulter counter method; details: HOP-92, 48 h, read-out: GI; procedure, shortened: as §1
[27] = tested on: NCI-H23; assay: Growth inhibition of human NCI-H23 cells at 10 uM after 48 hrs by coulter counter method; details: NCI-H23, 48 h, read-out: GI; procedure, shortened: as §1
[28] = tested on: KM12; assay: Growth inhibition of human KM12 cells at 10 uM after 48 hrs by coulter counter method; details: KM12, 48 h, read-out: GI; procedure, shortened: as §1
[29] = tested on: SR; assay: Growth inhibition of human SR cells at 10 uM after 48 hrs by coulter counter method; details: read-out: GI; procedure, shortened: as §1
[30] = tested on: CAKI-1; assay: Growth inhibition of human Caki1 cells at 10 uM after 48 hrs by coulter counter method; details: CAKI-1, 48 h, read-out: GI; procedure, shortened: as §1
[31] = tested on: SF-268; assay: Growth inhibition of human SF268 cells at 10 uM after 48 hrs by coulter counter method; details: SF-268, 48 h, read-out: GI; procedure, shortened: as §1
[32] = tested on: OVCAR-8; assay: Growth inhibition of human OVCAR8 cells at 10 uM after 48 hrs by coulter counter method; details: OVCAR-8, 48 h, read-out: GI; procedure, shortened: as §1
[33] = tested on: CCRF-CEM; assay: Growth inhibition of human CCRF-CEM cells at 10 uM after 48 hrs by coulter counter method; details: read-out: GI; procedure, shortened: as §1
[34] = tested on: SK-MEL-28; assay: Growth inhibition of human SK-MEL-28 cells at 10 uM after 48 hrs by coulter counter method; details: SK-MEL-28, 48 h, read-out: GI; procedure, shortened: as §1
[35] = Growth inhibition of human Hs 578T cells at 10 uM after 48 hrs by coulter counter method; details: read-out: GI; procedure, shortened: as §1
[36] = tested on: SN12C; assay: Growth inhibition of human SN12C cells at 10 uM after 48 hrs by coulter counter method; details: read-out: GI; procedure, shortened: as §1
[37] = tested on: SK-MEL-2; assay: Growth inhibition of human SK-MEL-2 cells at 10 uM after 48 hrs by coulter counter method; details: SK-MEL-2, 48 h, read-out: GI; procedure, shortened: as §1

Structure (SMILES)	inhibition of growth at 10 µM [1] [%]	inhibition of growth at 10 µM [2] [%]	inhibition of growth at 10 µM [3] [%]	inhibition of growth at 10 µM [4] [%]	inhibition of growth at 10 µM [5] [%]	inhibition of growth at 10 µM [6] [%]	inhibition of growth at 10 µM [7] [%]	inhibition of growth at 10 µM [8] [%]	inhibition of growth at 10 µM [9] [%]	inhibition of growth at 10 µM [10] [%]	inhibition of growth at 10 µM [11] [%]	inhibition of growth at 10 µM [12] [%]	inhibition of growth at 10 µM [13] [%]	inhibition of growth at 10 µM [14] [%]	inhibition of growth at 10 µM [15] [%]	inhibition of growth at 10 µM [16] [%]	inhibition of growth at 10 µM [17] [%]	inhibition of growth at 10 µM [18] [%]	inhibition of growth at 10 µM [19] [%]	inhibition of growth at 10 µM [20] [%]	other results
O=c1c2ccccc2nc(Nc2cc(O)nc(S)n2)n1-c1ccc(Cl)cc1	30	30	36.5	30	30	30	30	30	30	30	30	30	30	30	30	30	30	30	30	30	inhibition of growth at 10 µM [21]: 30%; inhibition of growth at 10 µM [22]: 30%; inhibition of growth at 10 µM [23]: 30%; inhibition of growth at 10 µM [24]: 30.8%; inhibition of growth at 10 µM [25]: 30%; inhibition of growth at 10 µM [26]: 30%; inhibition of growth at 10 µM [27]: 30%; inhibition of growth at 10 µM [28]: 30%; inhibition of growth at 10 µM [29]: 36.4%; inhibition of growth at 10 µM [30]: 30%; inhibition of growth at 10 µM [31]: 30%; inhibition of growth at 10 µM [32]: 30%; inhibition of growth at 10 µM [33]: 30%; inhibition of growth at 10 µM [34]: 30%; inhibition of growth at 10 µM [35]: 30%; inhibition of growth at 10 µM [36]: 30%; inhibition of growth at 10 µM [37]: 30%
O=C1Nc2ccc(C(=O)Nc3ccccn3)cc2C(c2ccc(Cl)cc2)N1 (centres undefined)	30	39.8	30	30	39.2	30	32.9	31.8	30	30	37.4	30	30	30	41.8	30	30	30	30	30	inhibition of growth at 10 µM [21]: 30%; inhibition of growth at 10 µM [22]: 30%; inhibition of growth at 10 µM [23]: 30%; inhibition of growth at 10 µM [24]: 33.9%; inhibition of growth at 10 µM [25]: 44.9%; inhibition of growth at 10 µM [26]: 30%; inhibition of growth at 10 µM [27]: 30.4%; inhibition of growth at 10 µM [28]: 30%; inhibition of growth at 10 µM [29]: 30%; inhibition of growth at 10 µM [30]: 30%; inhibition of growth at 10 µM [31]: 30%; inhibition of growth at 10 µM [32]: 30%; inhibition of growth at 10 µM [33]: 30%; inhibition of growth at 10 µM [34]: 30%; inhibition of growth at 10 µM [35]: 30%; inhibition of growth at 10 µM [36]: 30%; inhibition of growth at 10 µM [37]: 30%
